# Screens (PubChem BioAssay)
# RGS4 inh: inhibitors of human RGS4 | 0.45% of 310,000 active | B-score at 10 µM | AID 463165 | P49798 | HEK293 M3R/RGS4 inducible, Fluo-4 calcium flux; active compounds read high; triggered by carbachol at its EC20;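 active means B-score, a plate-corrected calcium signal, over three deviations above library mean, with baseline fluorescence within five deviations of library mean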;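 further: RGS4 expression induced by doxycycline in cells with stable M3 receptor; B-score is computed from the integrated fluorescence ratio over baseline after carbachol; higher B-score means a larger calcium signal and so more RGS4 inhibition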
# Target sequence (P49798 whole entry, looked up): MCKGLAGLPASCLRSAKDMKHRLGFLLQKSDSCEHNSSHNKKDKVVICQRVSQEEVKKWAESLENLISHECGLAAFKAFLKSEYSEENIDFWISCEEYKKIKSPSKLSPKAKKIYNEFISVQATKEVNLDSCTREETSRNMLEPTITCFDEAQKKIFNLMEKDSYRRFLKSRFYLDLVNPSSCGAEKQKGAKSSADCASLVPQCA
# MrgX1 agonist: human MrgX1 receptor agonism, primary screen | B-score at 10 µM | AID 588627 | 0.44% of 310,000 active | MrgX1-HEK293 cells, Fluo-4 calcium fluorescence, agonist mode; active compounds read high;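 active means calcium response B-score plate-corrected fluorescence ratio at least 3 library SD, with starting fluorescence B-score inside 5 SD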
# Target sequence (Q96LB2 whole entry, looked up): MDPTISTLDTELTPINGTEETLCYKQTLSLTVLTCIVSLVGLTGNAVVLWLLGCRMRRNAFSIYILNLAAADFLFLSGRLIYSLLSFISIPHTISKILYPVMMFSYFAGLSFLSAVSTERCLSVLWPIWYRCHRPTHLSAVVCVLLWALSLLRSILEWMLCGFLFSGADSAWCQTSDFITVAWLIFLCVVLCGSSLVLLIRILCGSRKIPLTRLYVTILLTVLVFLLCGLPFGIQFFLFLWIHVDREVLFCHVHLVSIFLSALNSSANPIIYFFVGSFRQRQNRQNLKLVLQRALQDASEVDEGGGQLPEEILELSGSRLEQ
#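 Assay system: MrgX1-expressing HEK293 cells / Amount: fifteen thousand cells per well / Doses: test compound in the initial addition of three / Timing: cells plated overnight, dye loaded 0.5 h 37 °C, 0.5 h room temperature / Technique: kinetic calcium dye fluorescence, Fluo-4 NW / Control set: positive and negative controls per plate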
# MrgX1 PAM: human MrgX1 positive allosteric modulation, primary screen; MrgX1-HEK293, Fluo-4 calcium flux, FDSS; active compounds read high; Q96LB2; B-score at 10 µM; 0.63% of 310,000 active;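 active means plate-corrected calcium response at least 3 library SD above typical, normal starting fluorescence, not activating the receptor alone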;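 further: compound read alongside a low EC10 to EC30 dose of BAM8-22 agonist; peak minus trough fluorescence over baseline measured at the second addition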
# RGS4 pot: potentiators or activators of RGS4; HEK293 M3R/inducible RGS4, carbachol calcium flux Fluo4; active compounds read low; B-score at 10 µM; 0.92% of 310,000 active;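 active means B-score of the integrated calcium signal more than 4 SD below the library mean, with starting fluorescence not abnormally high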;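 further: negative B-score means reduced calcium response which marks RGS4 activation or potentiation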
#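 Test system: HEK293 cells with stable M3R and inducible RGS4; also added: carbachol at ECmax as muscarinic agonist stimulus; schedule: dye loading 30 min 37 °C, buffer rest 30 min RT; technique: kinetic calcium fluorescence imaging with Fluo4-AM dye, 2 µM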
# MrgX1 antag: antagonists of human MrgX1 receptor; MRGX1-HEK293 calcium flux, Fluo-4, BAM8-22 antagonism; active compounds read low; B-score at 10 µM; 1.3% of 310,000 active; AID 588676;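 active means calcium-response B-score plate-corrected more than 3 library SD below zero, starting fluorescence within 5 deviations, no agonist response on first addition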;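 further: peak minus trough fluorescence over baseline after final BAM8-22 challenge near maximal dose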
# RGS4 inh valid: validation of RGS4 inhibitors; shares compounds with RGS4 inh; HEK293 M3R/RGS4, carbachol calcium Fluo-4 fluorescence; carbachol added at its EC20; 0 = buffer wells, 100 = carbachol control; calcium response, % at 10 µM; 65% of 1,700 active; AID 492999;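 active means duplicate-averaged calcium response above the buffer-only control mean plus 5 SD of those controls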;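 further: integrated fluorescence ratio F max minus min over baseline F0; higher response in RGS4-induced cells means RGS4 inhibition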
# RGS4 uninduced: checks RGS4 inhibitor effects in non-induced HEK293 M3R cells; shares compounds with RGS4 inh; carbachol calcium Fluo-4; submaximal (EC20) carbachol stimulus; buffer wells 0%, carbachol control wells 100%; activity (percent), % at 10 µM; 20% of 1,900 active; AID 493000; call rule not given here;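 further: RGS4 induction absent so cells express M3R without RGS4; higher means more calcium signal and flags a non-specific hit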
# M3R basal Ca ctr: second counter-screen for RGS4 inhibitors: non-induced cells without carbachol | shares compounds with RGS4 inh | HEK293 M3R/RGS4 non-induced, Fluo-4 calcium, no carbachol; normalised: buffer wells 0%, carbachol wells 100% | calcium response (agonist-mode artifact), % at 10 µM | 22% of 1,900 active | AID 493001;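 active means duplicate-averaged calcium rise in uninduced cells above buffer wells' mean plus 5 SD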
# The depositor's hits bear a star; i = inactive; nt = not tested or not shown. This is a sample that favours compounds with a hit; in the whole collection about 3.5% have one here.
SMILES,RGS4 inh,MrgX1 agonist,MrgX1 PAM,RGS4 pot,MrgX1 antag,RGS4 inh valid,RGS4 uninduced,M3R basal Ca ctr
CC(C)(CO)NS(=O)(=O)c1ccc2c(c1)C(=NO)c1cc(S(=O)(=O)NC(C)(C)CO)ccc1-2,11.2*,i,i,i,i,16.0%*,i,i
O=C(CSC1=NS(=O)(=O)c2ccccc21)Nc1ccccc1,9.38*,i,i,i,i,25.0%*,i,i
O=C(NC(C(=O)c1ccccc1)N1CCOCC1)c1ccccc1 (centres undefined),i,i,i,i,i,nt,nt,nt
O=C(O)c1ccc(N2CCN(c3ccc(Cl)cc3)CC2)c([N+](=O)[O-])c1,4.95*,i,i,i,i,7.5%*,i,i
CC(=O)OCCSc1c(-c2ccccc2)c2cc(Cl)ccc2[nH]c1=O,4.77*,i,i,i,i,13.5%*,i,i
COC(=O)C1=C(C)N(C2CCCCC2)C(=O)/C1=C\c1cccs1,5.71*,i,i,i,i,10.5%*,i,i
O=C(OCn1ncc(Cl)c(Cl)c1=O)c1ccccc1Cl,7.4*,i,i,i,i,15.0%*,40.5%*,i
Cc1cc(N2CCCC2)ccc1/C=C1/C(=O)N(C)C(=S)N1C,i,i,i,i,i,nt,nt,nt
O=C(CCN1C(=O)c2ccccc2S1(=O)=O)N1CCN(c2ccccc2)CC1,i,i,i,i,i,nt,nt,nt
O=C(/C=C/c1ccc(Cl)cc1)N1CCN(c2ccc(Cl)cc2[N+](=O)[O-])CC1,i,i,i,i,i,nt,nt,nt
CN(CC1CCOCC1)C(=O)CC1C(=O)NCCN1Cc1ccccc1F (centres undefined),i,i,i,i,i,nt,nt,nt
Cc1ccc(/C=C/C(=O)N2CC(C)CC(C)C2)o1 (centres undefined),19.1*,i,i,i,i,31.0%*,i,i
O=[N+]([O-])c1c(NCCCO)cc(Sc2ccc(Cl)cc2)c2nonc12,i,i,i,i,i,nt,nt,nt
CC1CN(C(=O)c2ccc(COCC(F)(F)F)o2)CC(C)O1 (centres undefined),i,i,i,i,i,nt,nt,nt
Cc1cc(=O)[nH]c(SCC(=O)Nc2ccc(F)cc2)c1C#N,i,i,i,i,i,nt,nt,nt
CCC1CCCCN1CCCn1c(=S)[nH]c2ccccc2c1=O (centres undefined),6.87*,i,i,i,i,19.0%*,i,i
Cc1ccc(-c2cc(Cc3ccc(F)cc3)c(=O)[nH]n2)cc1,i,i,i,i,i,nt,nt,nt
O=C1ON=C(c2ccccc2)/C1=C/c1ccccc1,i,i,i,i,i,i,i,i
Cc1ccc2cc(CN(Cc3ccc4c(c3)OCO4)Cc3nnnn3Cc3ccco3)c(=O)[nH]c2c1,i,i,i,i,i,i,i,8.5%*
Cc1ccc(-c2csc(NC(=O)CSc3nc4ccccc4[nH]3)n2)cc1,i,nt,nt,i,nt,nt,i,i
COc1ccc(NC(=O)C(=O)NCc2ccncc2)c(OC)c1,i,i,i,i,i,i,i,i
O=C(NNC(=S)Nc1ccc(Cl)cc1Cl)c1ccc(N2CCOCC2)c([N+](=O)[O-])c1,5.2*,i,i,i,i,9.5%*,33.5%*,i
CN(CC(=O)O/N=C(\N)c1ccc([N+](=O)[O-])cc1)S(=O)(=O)c1ccc2ccccc2c1,i,i,i,i,i,nt,nt,nt
Cc1[nH]n(-c2ccccc2)c(=O)c1C=Nc1cnc2ccccc2c1,i,i,i,i,i,nt,nt,nt
O=C1NN(c2ccccc2)C(=O)/C1=C/c1ccc(Sc2cccc3ccccc23)o1,12.5*,i,i,i,i,i,i,i
SMILES,RGS4 inh,MrgX1 agonist,MrgX1 PAM,RGS4 pot,MrgX1 antag,RGS4 inh valid,RGS4 uninduced,M3R basal Ca ctr
Cc1cc(N2CCN(c3ccccc3Cl)CC2)n2cc(-c3ccccc3)nc2n1,5.95*,i,i,i,i,27.5%*,i,i
Cc1cc(O)ccc1N=Cc1c(C(F)(F)F)[nH][nH]c1=O,6.83*,i,i,i,i,17.5%*,i,21.0%*
O=C1ON=C(c2ccccc2)/C1=C/c1ccc(O)cc1,11.1*,i,i,i,i,23.5%*,i,22.5%*
COc1ccc(C(=O)N/C(=C\c2ccccc2)C(=O)NCc2cccnc2)cc1,i,i,i,i,i,i,i,i
CCN(C#N)c1nc(NC(C)C)nc(NC(C)C)n1,i,i,i,i,i,i,i,i
Cc1ccc(NS(=O)(=O)c2ccc(NC(=O)CN(c3cc([N+](=O)[O-])ccc3C)S(C)(=O)=O)cc2)c(C)c1,8.64*,i,i,i,i,23.0%*,i,i
COc1cc(/C=C2/S/C(=N/S(=O)(=O)c3ccccc3)NC2=O)c([N+](=O)[O-])cc1OC,5.88*,i,i,i,i,37.5%*,50.0%*,i
CCOC(=O)Nc1ccc2c(CN3CCC(C(=O)OC)CC3)cc(=O)oc2c1,4.93*,i,i,i,i,24.5%*,i,i
CC(=O)Nc1cccc(C(=O)/C=C/c2ccc(C)cc2)c1,i,i,i,i,i,i,i,i
COC(=O)c1cc(=O)n(Cc2ccco2)c(=Nc2ccc(F)c(Cl)c2)s1,i,i,i,i,i,nt,i,i
N#Cc1cccc(NC(=O)CCNS(=O)(=O)c2ccc3[nH]c(=O)oc3c2)c1,i,i,i,i,i,nt,nt,nt
COc1ccc(-c2c(-c3ccc(OCC(=O)NN)cc3O)n[nH]c2C(F)(F)F)cc1,12.3*,i,i,i,i,27.5%*,29.0%*,i
O=C(Cc1ccccc1)Nc1cccc(N2C(=O)C=CC2=O)c1,7.52*,i,i,i,i,12.0%*,i,41.5%*
CCOC(=O)c1ccc(CC(=O)c2ccc(O)cc2O)o1,i,i,i,i,i,nt,nt,nt
CCc1ccc(-c2cc(C(=O)N/N=C/c3c[nH]c4ccccc34)[nH]n2)cc1,4.87*,i,i,i,i,i,i,i
COCCn1nnnc1C(c1ccccc1)N1CCN(C(=O)c2ccco2)CC1 (centres undefined),i,i,i,i,i,nt,nt,nt
